Test results taken from ChEMBL document CHEMBL1125707, “Dexamethasone 21-(beta-isothiocyanatoethyl) thioether: a new affinity label for glucocorticoid receptors” (J Med Chem, 1991).

Experiments:
[1] = target: T1, Glucocorticoid receptor (Rattus norvegicus) (UniProt P06536); assay: Relative affinity [Ka compound/Ka Dex] for glucocorticoid receptors in whole-cell competition assay
T1 sequence (whole entry): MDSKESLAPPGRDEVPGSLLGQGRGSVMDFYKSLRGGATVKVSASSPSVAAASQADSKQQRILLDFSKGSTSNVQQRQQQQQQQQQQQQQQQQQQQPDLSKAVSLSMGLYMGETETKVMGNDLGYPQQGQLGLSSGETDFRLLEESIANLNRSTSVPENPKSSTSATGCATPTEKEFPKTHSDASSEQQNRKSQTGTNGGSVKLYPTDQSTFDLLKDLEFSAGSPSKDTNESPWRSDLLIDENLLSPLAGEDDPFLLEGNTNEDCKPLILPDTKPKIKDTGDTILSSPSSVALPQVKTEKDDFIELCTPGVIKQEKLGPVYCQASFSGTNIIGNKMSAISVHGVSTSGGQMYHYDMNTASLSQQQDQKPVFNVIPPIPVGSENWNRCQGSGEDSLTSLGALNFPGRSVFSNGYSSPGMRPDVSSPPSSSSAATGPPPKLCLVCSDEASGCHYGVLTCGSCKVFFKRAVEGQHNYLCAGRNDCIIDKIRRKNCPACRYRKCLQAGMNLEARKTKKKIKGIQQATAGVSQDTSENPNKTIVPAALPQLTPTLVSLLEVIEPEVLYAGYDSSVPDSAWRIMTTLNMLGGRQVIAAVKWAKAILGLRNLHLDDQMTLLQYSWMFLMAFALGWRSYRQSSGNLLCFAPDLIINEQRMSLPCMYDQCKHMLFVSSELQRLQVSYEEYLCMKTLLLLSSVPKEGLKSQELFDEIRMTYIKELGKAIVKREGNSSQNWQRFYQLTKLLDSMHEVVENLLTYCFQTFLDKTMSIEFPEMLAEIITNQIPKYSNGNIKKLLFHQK
Outline: (§1)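 Competition with [3H]Dex for glucocorticoid receptors, in HTC cell cytosol (0 °C) or in intact HTC cells (30 min, 37 °C). Relative affinity is the ratio of Dex to steroid concentrations giving 50% inhibition of [3H]Dex binding, corrected by the Rodbard method for partial receptor occupancy by uncompeted [3H]Dex. Averages of 2–4 experiments.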

[2] = target: T1, Glucocorticoid receptor (Rattus norvegicus); assay: Relative affinity [Ka compound/Ka Dex] for glucocorticoid receptors in cell-free competition assay; outline: as §1
[3] = target: T1, Glucocorticoid receptor (Rattus norvegicus); assay: Dex-NCS incubation on the subsequent inhibition of exchange binding with [3H]Dexamethasone measured at pH 7.6 at 20h.; conditions: concentration not given here
Outline: (§2)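 Crude HTC cytosol receptors in TAPS buffer were preincubated 3 h at 0 °C with Dex-NCS (290 or 580 nM) or cortisol (60 or 120 nM). Activated charcoal then removed free steroid and inactivated steroid-free receptors. Cytosol was adjusted to 1.9×10^-8 M [3H]Dex ± 575-fold unlabeled Dex and incubated for the stated times at 0 °C, final pH 8.8 or 7.6. Bound steroid was charcoal-separated; specific = total − nonspecific. Cortisol preincubation defined exchangeable binding. Run in duplicate; mean (SD, n).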

[4] = target: T1, Glucocorticoid receptor (Rattus norvegicus); assay: Dex-NCS incubation on the subsequent inhibition of exchange binding with [3H]dexamethasone measured at pH 8.8 at 5h.; conditions: concentration not given here; outline: as §2
[5] = target: T1, Glucocorticoid receptor (Rattus norvegicus); assay: Dex-NCS incubation on the subsequent inhibition of exchange binding with [3H]dexamethasone measured at pH 7.6 at 5h.; conditions: concentration not given here; outline: as §2
[6] = target: T1, Glucocorticoid receptor (Rattus norvegicus); assay: Dex-NCS incubation on the subsequent inhibition of exchange binding with [3H]dexamethasone measured at pH 8.8 at 3h.; conditions: concentration not given here; outline: as §2
[7] = target: T1, Glucocorticoid receptor (Rattus norvegicus); assay: Dex-NCS incubation on the subsequent inhibition of exchange binding with [3H]dexamethasone measured at pH 7.6 at 3h.; conditions: concentration not given here; outline: as §2
[8] = target: T1, Glucocorticoid receptor (Rattus norvegicus); assay: Dex-NCS incubation on the subsequent inhibition of exchange binding with [3H]dexamethasone measured at pH 7.6 at 1h.; conditions: concentration not given here; outline: as §2
[9] = target: T1, Glucocorticoid receptor (Rattus norvegicus); assay: Dex-NCS incubation on the subsequent inhibition of exchange binding with [3H]dexamethasone measured at pH 8.8 at 1h.; conditions: concentration not given here; outline: as §2
[10] = target: Glucocorticoid receptor (Rattus norvegicus) (UniProt P06536); conditions: filed as partial agonist

Row | Relative affinity [1] | Relative affinity [2] | inhibition [3] | inhibition [4] | inhibition [5] | inhibition [6] | inhibition [7] | inhibition [8] | inhibition [9] | Agonist [10] | SMILES
1 | 0.0087 | 0.079 | – | – | – | – | – | – | – | – | C[C@@H]1CC2C3CCC4=CC(=O)C=C[C@]4(C)[C@@]3(F)[C@@H](O)C[C@]2(C)[C@@]1(O)C(=O)COC(=O)c1c(C(F)(F)F)cccc1C(F)(F)F (some centres not stated)
2 | – | – | 45.7% | 34.1% | 56.6% | 37% | 60.5% | 63.2% | 43.8% | – | C[C@@H]1CC2C3CCC4=CC(=O)C=C[C@]4(C)[C@@]3(F)[C@@H](O)C[C@]2(C)[C@@]1(O)C(=O)CSCCN=C=S (some centres not stated)
3 | 0.063 | 0.021 | – | – | – | – | – | – | – | Partial agonist | C[C@@H]1CC2C3CCC4=CC(=O)C=C[C@]4(C)[C@@]3(F)[C@@H](O)C[C@]2(C)[C@@]1(O)C(=O)CBr (some centres not stated)
